Assays:
H3(15-34) peptides = assay: Peptide pull-down and ITC of AF10PZP mutants; assay type: binding; details: pull-down and ITC assays
Method in brief: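 Alanine substitutions were made at AF10PZP residues that contact H3T22, H3K23, H3A24, H3R26 and H3K27. GST-AF10PZP (pGEX-6P-1 construct) was used in pull-downs with biotinylated H3(15-34) peptides, and binding was also assessed by ITC.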

ML2 leukemia cells = assay: Proliferation of ML2 cells; assay type: cell-based; details: AF10-depleted ML2 cells; three independent experiments
Method in brief: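 Growth curves were run on ML2 leukemia cells (MLL-AF6 fusion) carrying control or AF10-targeting sgRNA, either without reconstitution or reconstituted with wild-type AF10 or AF10L107A. SEM came from three independent experiments.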

chromatin (U2OS cells) = assay type: cell-based
Method in brief: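 Lysates from U2OS cells expressing wild-type or mutant GFP-AF10 were biochemically separated into soluble and chromatin-enriched fractions, then Western blotted with the indicated antibodies. Whole cell extract controlled for total AF10 expression, and tubulin and H3 levels controlled for integrity of fractionation.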

[1] = system: H3K79me2 at the PABPC1 gene, U2OS cells; assay: ChIP of H3K79me2 at PABPC1; assay type: cell-based; details: AF10 deleted, normalized to total H3, three experiments
Method in brief: (§1)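 Direct ChIP at the PABPC1 gene used two primer positions along the gene in the U2OS AF10 complementation lines. GFP enrichment was expressed as % GFP signal/input. H3K79me2 signal was normalized to total H3 signal. SEM came from three experiments.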

PABPC1 gene, U2OS cells = assay: ChIP of GFP at PABPC1; assay type: cell-based; details: % GFP signal/input, three experiments
Method in brief: as §1

chromatin (HeLa cells) = assay: In situ fractionation, fluorescence microscopy; assay type: cell-based; details: detergent treatment prior to fixation, 30–60 cells, three independent fields, two biological replica

effect of AF10PZP mutation on binding to H3 peptides (H3(15-34) peptides): abolishes H3 binding
B1: GFP-AF10L107A: AF10 mutant that abolishes H3 binding, involved in both K23 and K27 side-chain recognition (protein)
chain: MVSSDRPVSLEDEVSHSMKEMIGGCCVCSDERGWAENPLVYCDGHGCSVAVHQACYGIVQVPTGPWFCRKCESQERAARVRCELCPHKDGALKRTDNGGWAHVVCAAYIPEVQFANVSTMEPIVLQSVPHDRYNKTCYICDEQGRESKAATGACMTCNKHGCRQAFHVTCAQFAGLLCEEEGNGADNVQYCGYCKYHFSKLKKSKRGS
modifications: left off: GST, end not stated, kept
reversal of decreased proliferation (ML2 leukemia cells): but not with mutant AF10L107A | AF10 enrichment at chromatin (chromatin (U2OS cells); tetracycline-inducible GFP-AF10): reduced in comparison to wild-type AF10 | AF10 detected in the soluble fraction (chromatin (U2OS cells); versus wild-type AF10): more mutant being detected in the soluble fraction | reconstitution of H3K79me2 signal at PABPC1 [1]: but not upon induction of GFP-AF10L107A | occupancy at the PABPC1 gene (PABPC1 gene, U2OS cells): low relative to wild-type GFP-AF10 | chromatin-association by in situ fractionation (chromatin (HeLa cells)): Decreased chromatin-association

From article PMC4609290 (Molecular cell, 2015)
